Test results: ChEMBL document CHEMBL1275561, “In vitro activities of doripenem, a new broad-spectrum carbapenem, against recently collected clinical anaerobic isolates, with emphasis on the Bacteroides fragilis group” (2008)
In brackets after ≈: the same amount, converted by molar mass.

Tests used:
Assay type in all cases: functional
Cutibacterium acnes [1] = assay: Antimicrobial activity against Propionibacterium acnes by agar dilution method
In short: (§1)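 Log-phase isolates were adjusted to 0.5 McFarland, and about 10^5 CFU/spot was delivered by Steers replicator. Plates were incubated anaerobically at 37°C for 48 h. MIC was the lowest concentration giving a marked growth change versus the control plate. Eubacterium lentum ATCC 43055 was the QC strain, with repeats when out of range.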

Clostridioides difficile = assay: Antimicrobial activity against Clostridium difficile by agar dilution method
Clostridium tertium = assay: Antimicrobial activity against Clostridium tertium by agar dilution method
[Clostridium] innocuum [2] = Antimicrobial activity against Clostridium innocuum assessed as resistant isolates by agar dilution method; settings: pooled result: one value given for 4 cell lines, strains, targets or settings
Finegoldia magna [3] = assay: Antimicrobial activity against Finegoldia magna by agar dilution method
In short: (§2)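 Gram-positive anaerobes were tested by CLSI agar dilution on brucella agar enriched with 5% lysed defibrinated sheep blood and 1 μg/ml vitamin K1. Inoculum was log-phase growth at 0.5 McFarland, about 10^5 CFU/spot by replicator. Incubation was anaerobic, 37°C, 48 h. MIC was the lowest concentration with a marked growth change versus the drug-free plate. Eubacterium lentum ATCC 43055 was the control, and tests were repeated if it fell outside the CLSI range.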

Clostridium perfringens = assay: Antimicrobial activity against Clostridium perfringens by agar dilution method
[4] = system: Peptoniphilus asaccharolyticus; assay: Antimicrobial activity against Peptoniphilus asaccharolyticus by agar dilution method; in short: as §2
Clostridium subterminale = assay: Antimicrobial activity against Clostridium subterminale by agar dilution method
Anaerococcus prevotii = assay: Antimicrobial activity against Anaerococcus prevotii by agar dilution method; in short: as §2
Propionibacterium [5] = assay: Antimicrobial activity against Propionibacterium sp. by agar dilution method; in short: as §1
Propionibacterium [6] = assay: Antimicrobial activity against Propionibacterium sp. assessed as resistant isolates by agar dilution method
In short: (§3)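 Agar dilution following CLSI on brucella agar with 5% lysed defibrinated sheep blood and 1 μg/ml vitamin K1, plates made on test day. Log-phase cells at 0.5 McFarland, about 10^5 CFU/spot by Steers replicator, 48 h anaerobic at 37°C. MIC read as the lowest concentration causing a marked growth change versus control. Resistance counted by CLSI anaerobe breakpoints. Eubacterium lentum ATCC 43055 served as control.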

Peptostreptococcus sp. = assay: Antimicrobial activity against Peptostreptococcus sp. by agar dilution method; in short: as §1
[7] = system: Clostridium paraputrificum; assay: Antimicrobial activity against Clostridium paraputrificum by agar dilution method
Finegoldia magna [8] = assay: Antimicrobial activity against Finegoldia magna assessed as resistant isolates by agar dilution method; in short: as §3
Parvimonas micra = assay: Antimicrobial activity against Micromonas micros by agar dilution method; in short: as §2
[9] = system: Peptoniphilus asaccharolyticus; assay: Antimicrobial activity against Peptoniphilus asaccharolyticus assessed as resistant isolates by agar dilution method; settings: pooled result: one value given for 4 cell lines, strains, targets or settings; in short: as §3
[Clostridium] innocuum [10] = Antimicrobial activity against Clostridium innocuum by agar dilution method
Cutibacterium acnes [11] = assay: Antimicrobial activity against Propionibacterium acnes assessed as resistant isolates by agar dilution method; in short: as §3

Structure (SMILES)	MIC50 (Cutibacterium acnes [1]) [µg/mL]	MIC90 (Cutibacterium acnes [1]) [µg/mL]	MIC (Clostridioides difficile) [µg/mL]	MIC50 (Clostridium tertium) [µg/mL]	MIC90 (Clostridium tertium) [µg/mL]	Activity ([Clostridium] innocuum [2]) [%]	MIC (Finegoldia magna [3]) [µg/mL]	MIC50 (Finegoldia magna [3]) [µg/mL]	MIC90 (Finegoldia magna [3]) [µg/mL]	MIC50 (Clostridium perfringens) [µg/mL]	MIC90 (Clostridium perfringens) [µg/mL]	MIC50 [4] [µg/mL]	MIC90 [4] [µg/mL]	MIC50 (Clostridium subterminale) [µg/mL]	MIC90 (Clostridium subterminale) [µg/mL]	MIC50 (Anaerococcus prevotii) [µg/mL]	MIC90 (Anaerococcus prevotii) [µg/mL]	MIC50 (Propionibacterium [5]) [µg/mL]	MIC90 (Propionibacterium [5]) [µg/mL]	Activity (Propionibacterium [6]) [%]	further results
Cc1ncc([N+](=O)[O-])n1CCO [METRONIDAZOLE]	32 (≈ 187 µM)	32 (≈ 187 µM)	0.5 (≈ 2.92 µM)	2 (≈ 11.7 µM)	2 (≈ 11.7 µM)	5.6	0.5 (≈ 2.92 µM)	0.5 (≈ 2.92 µM)	0.5 (≈ 2.92 µM)	2 (≈ 11.7 µM)	4 (≈ 23.4 µM)	1 (≈ 5.84 µM)	32 (≈ 187 µM)	2 (≈ 11.7 µM)	2 (≈ 11.7 µM)	1 (≈ 5.84 µM)	32 (≈ 187 µM)	32 (≈ 187 µM)	32 (≈ 187 µM)	92.3	MIC50 (Peptostreptococcus sp.): 1 µg/mL (≈ 5.84 µM); MIC90 (Peptostreptococcus sp.): 32 µg/mL (≈ 187 µM); MIC50 [7]: 2 µg/mL (≈ 11.7 µM); MIC90 [7]: 2 µg/mL (≈ 11.7 µM); Activity (Finegoldia magna [8]): 0%; MIC50 (Parvimonas micra): 1 µg/mL (≈ 5.84 µM); MIC90 (Parvimonas micra): 32 µg/mL (≈ 187 µM); Activity [9]: 34.1%; MIC50 ([Clostridium] innocuum [10]): 2 µg/mL (≈ 11.7 µM); MIC90 ([Clostridium] innocuum [10]): 2 µg/mL (≈ 11.7 µM); Activity (Cutibacterium acnes [11]): 94.4%
CC(=O)NC[C@H]1CN(c2ccc(N3CCOCC3)c(F)c2)C(=O)O1 [LINEZOLID]	0.5 (≈ 1.48 µM)	1 (≈ 2.96 µM)	1 (≈ 2.96 µM)	4 (≈ 11.9 µM)	8 (≈ 23.7 µM)	11	2 (≈ 5.93 µM)	2 (≈ 5.93 µM)	2 (≈ 5.93 µM)	2 (≈ 5.93 µM)	4 (≈ 11.9 µM)	1 (≈ 2.96 µM)	2 (≈ 5.93 µM)	4 (≈ 11.9 µM)	8 (≈ 23.7 µM)	1 (≈ 2.96 µM)	2 (≈ 5.93 µM)	0.5 (≈ 1.48 µM)	0.5 (≈ 1.48 µM)	0	MIC (Cutibacterium acnes [1]): 0.5 µg/mL (≈ 1.48 µM); MIC (Clostridium perfringens): 2 µg/mL (≈ 5.93 µM); MIC (Propionibacterium [5]): 0.5 µg/mL (≈ 1.48 µM); MIC50 (Peptostreptococcus sp.): 1 µg/mL (≈ 2.96 µM); MIC90 (Peptostreptococcus sp.): 2 µg/mL (≈ 5.93 µM); MIC50 [7]: 4 µg/mL (≈ 11.9 µM); MIC90 [7]: 8 µg/mL (≈ 23.7 µM); Activity (Finegoldia magna [8]): 0%; MIC50 (Parvimonas micra): 1 µg/mL (≈ 2.96 µM); MIC90 (Parvimonas micra): 2 µg/mL (≈ 5.93 µM); Activity [9]: 0%; MIC50 ([Clostridium] innocuum [10]): 4 µg/mL (≈ 11.9 µM); MIC90 ([Clostridium] innocuum [10]): 8 µg/mL (≈ 23.7 µM); Activity (Cutibacterium acnes [11]): 0%
